Only some compounds are listed: those with a hit (about 2.7% of all), similar ones and a draw of the others.
MsrA act: bovine MsrA enzyme activators, primary screen, biochemical, absorbance, HTS. purified bovine MsrA, absorbance read-out. activation, % at 10.6 µM. 360,000 compounds, 0.3% hits. AID 602163, 2012; in the data active = activation above about 7.5%;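 also: 0% = vehicle and 100% = reference activator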
MsrA inhibitor: bovine MsrA enzyme inhibitors, primary screen, biochemical, absorbance, HTS. purified bovine MsrA, absorbance read-out. inhibition, % at 15.5 µM. 360,000 compounds, 0.75% hits; in the data active = inhibition above about 4.5%;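 also: 0% = vehicle wells with enzyme and 100% = reference inhibitor wells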
ARFGAP1 inhibitor: inhibitors of rat ARFGAP1 GAP activity, primary screen, biochemical, fluorescence polarization, GDP tracer; 360,000 compounds, 0.26% hits; Arfgap1-stimulated ARF1 GTP hydrolysis, GDP FP detection; inhibition, % at 16.5 µM; ADP-ribosylation factor GTPase-activating protein 1 (Rattus norvegicus), Q62848;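 active = inhibition above a per-plate limit, mean inhibition of low control wells plus 3 SD, cut at about 25% in these data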;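 also: 0% = DMSO wells with enzyme and 100% = wells lacking Arfgap1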
Target sequence (Q62848 1-136 limits assumed): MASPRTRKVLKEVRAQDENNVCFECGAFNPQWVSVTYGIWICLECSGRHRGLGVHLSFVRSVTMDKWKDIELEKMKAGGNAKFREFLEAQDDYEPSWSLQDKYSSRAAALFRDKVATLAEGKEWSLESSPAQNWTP
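Assay system: purified rat His6-Arfgap1 residues 1-136 (GAP domain); Reagent: human Δ17 ARF1 bound to GTP; Dosing: 16.5 µM single point, 1.26% DMSO; Times: GTP hydrolysis reaction 2 h at 25 °C; Signal: FP, GDP Alexa 633 tracer displaced from anti-GDP antibody, 620/688 nm; Measure: % inhibition from polarization.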
NR1D1 modulator: modulators of Rev-erb alpha DNA binding, primary screen, biochemical, FITC-DNA, fluorescence polarization, uHTS; Nuclear receptor subfamily 1 group D member 1 (Homo sapiens), P20393; Rev-erbα–FITC-DNA binding, 90 min; activity, % at 10 µM; 370,000 compounds, 0.79% hits;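 active = activity above about 14%, limit read from the data; passing the limit was not always enough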;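 also: 0% = DMSO wells with 35 nM protein and 100% = DMSO wells with 750 nM protein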
sPLA2-III inh: human group III sPLA2 inhibitors, primary screen, biochemical, QFRET, BODIPY PC-A2 liposome substrate. Group 3 secretory phospholipase A2 (Homo sapiens), Q9NZ20. QFRET BODIPY PC-A2 liposome hydrolysis, fluorescence. inhibition, % at 12.2 µM. 370,000 compounds, 0.56% hits. AID 743126, 2013;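 active = inhibition above mean plus 3 SD of compounds lying within the high and low control bounds, cut at about 19% in these data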;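 also: 0% = median of test compound wells and 100% = no enzyme DMSO wells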
Target sequence (Q9NZ20 whole entry, looked up): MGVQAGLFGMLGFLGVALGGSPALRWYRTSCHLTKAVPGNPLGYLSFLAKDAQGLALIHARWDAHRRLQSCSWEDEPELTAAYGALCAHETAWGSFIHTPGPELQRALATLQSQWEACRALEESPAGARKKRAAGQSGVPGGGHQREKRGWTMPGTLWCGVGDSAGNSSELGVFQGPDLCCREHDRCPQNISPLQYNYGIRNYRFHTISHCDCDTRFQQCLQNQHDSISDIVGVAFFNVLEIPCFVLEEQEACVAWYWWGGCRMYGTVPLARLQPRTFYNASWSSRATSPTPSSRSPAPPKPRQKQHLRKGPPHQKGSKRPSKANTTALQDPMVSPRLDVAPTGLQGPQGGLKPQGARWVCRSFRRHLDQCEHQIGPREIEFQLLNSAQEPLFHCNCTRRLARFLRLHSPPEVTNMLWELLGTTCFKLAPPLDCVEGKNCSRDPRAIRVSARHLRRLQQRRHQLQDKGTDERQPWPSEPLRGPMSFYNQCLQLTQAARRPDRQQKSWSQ
ASAP1 inh: inhibitors of human ASAP1 ArfGAP activity, primary screen, biochemical, fluorescence polarization | 360,000 compounds, 0.19% hits | ASAP1-stimulated ARF1 GTP hydrolysis, GDP FP detection | AID 624377, 2012 | inhibition, % at 16.5 µM | Arf-GAP with SH3 domain, ANK repeat and PH domain-containing protein 1 (Homo sapiens), …; in the data active = inhibition above about 25%;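 also: 0% = vehicle with enzyme and substrate and 100% = no enzyme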
sPLA2 confirm: human group III sPLA2 inhibitors, confirmation, biochemical, QFRET, triplicate; 2,000 compounds, 34% hits; AID 743280, 2014; recombinant hGIII-sPLA2, BODIPY PC-A2 QFRET fluorescence; shares compounds with sPLA2-III inh; inhibition, % at 12.2 µM;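 active = mean inhibition across triplicates above the hit cutoff set in the earlier primary screen, cut at about 19% in these data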;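 also: 0% = enzyme with DMSO and 100% = DMSO wells lacking enzyme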
535nm interf: 535nm fluorescence optical interference, confirmation, artefact control for HGIII-sPLA2 inhibitor project, biochemical, QFRET; shares compounds with sPLA2-III inh; BODIPY FL product fluorescence interference; inhibition, % at 12.2 µM; 2,000 compounds, 8.5% hits;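 active = average inhibition above the solvent-only control mean plus 3 SD, cut at about 6% in these data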;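 also: 0% = DMSO with substrate plus product and 100% = DMSO with substrate alone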
* hit, by the source's call; . = not tested or not shown.

SMILES	MsrA act	MsrA inhibitor	ARFGAP1 inhibitor	NR1D1 modulator	sPLA2-III inh	ASAP1 inh	sPLA2 confirm	535nm interf
O=S1(=O)c2c(cccc2N2CCSCC2)Oc2ccccc2CN1Cc1cn(Cc2ccccc2C(F)(F)F)nn1	.	.	.	0	-1	.	.	.
COc1ccccc1Cn1c(=S)[nH]c2cc(C(=O)NCCCN3CCOCC3)ccc2c1=O	2	0	1	5	20*	13	12	-9
CCCCC(=O)NC(c1ccc(N(CC)CC)cc1)c1ccc2cccnc2c1O (stereo not drawn)	-7	0	-4	-5	15	9	.	.
O=c1c2ccccc2n(Cc2ccco2)n1[C@@H](Cc1ccccc1)Cn1cc(-c2ccc(-c3ccccc3)cc2)nn1	.	.	.	5	6	.	.	.
Cc1cc(C)c2nc(SCC(=O)NCCC3=CCCCC3)cc(C)c2c1	-4	1	8	23	21*	-10	-4	-7
CCOC(=O)C1=C(CSc2nc3c(cc2C#N)CN(C)CC3)OC(N)=C(C#N)C1c1ccncc1 (stereo not drawn)	-3	2	10	-4	-5	10	.	.
Cc1ccccc1Nc1nc(N)nc(CCl)n1	-3	-1	6	1	20*	-3	3	-8
O=S(=O)(O)c1cc(Cl)cc(N=Nc2ccc(O)cc2O)c1O	-9	1	-29	-13	49*	-2	-38	-15
CC(=O)Nc1cc(-c2ccc(N3CCN(C)CC3)cc2)cn2c(-c3ccc(F)c(Cl)c3)cnc12	-4	-1	14	-3	-7	0	.	.
CC(C)Cn1c(/C=N/Nc2nc3ccccc3[nH]2)nc2ccccc21	-7	3	-6	2	29*	-7	39*	-8
CCOC(=O)Cn1cc(CN2C(C(=O)OC)CN(C3CCCC3)CCS2(=O)=O)nn1 (stereo not drawn)	.	.	.	7	14	.	.	.
CCN(CC)c1ccc(C(NC(=O)C(C)C)c2ccc3cccnc3c2O)cc1 (stereo not drawn)	-2	1	-3	2	36*	3	23*	-2
NC(=O)C1(Nc2ccc(-c3ccc(Br)cc3)cc2)CCCC1	-6	1	-5	-1	20*	0	12	3
O=C(CSc1ncnc2c1oc1ccccc12)Nc1nc2ccccc2s1	0	0	0	5	-3	6	.	.
COc1cccc(N2CC(=O)Nc3c(oc4nc(-c5ccccc5)cc(C)c34)C2=O)c1	-1	0	-2	18	20*	9	-3	-13
N=c1n(CCN2CCCCC2)c2ccccc2n1CC(O)c1ccco1 (stereo not drawn)	1	0	8	-6	21*	7	-1	-21
Cc1nn(CC(=O)NNC(=S)Nc2ccccc2)c(C)c1[N+](=O)[O-]	3	0	4	-2	20*	11	22*	0
CCCCCN1CCCCC(NC(=O)c2cccc(C(F)(F)F)c2)C1=O (stereo not drawn)	.	.	.	-2	5	.	.	.
C/C(=N\NC(=O)c1ccc(N(C)C)cc1)c1ccc(C)c(C)c1	-7	2	6	-1	31*	6	6	-2
COCCNC(=S)N/N=C(\C)c1ccccc1O	-5	1	11	3	43*	-2	22*	2
Cc1ccc(-c2nc3ccccc3s2)cc1NC(=O)c1ccc2c(c1)OCO2	-3	0	-5	10	1	9	.	.
Cc1cc(NS(=O)(=O)c2ccc(NC(=O)/C=C/c3ccc(Br)cc3)cc2)no1	-6	2	-19	-4	-34	20	.	.
COC(=O)c1cn(-c2ccc3c(c2)[C@@]2(CC(=O)N(C)C2c2ccccc2)C(=O)N3CC(C)C)nn1 (stereo partly drawn)	.	.	.	3	2	.	.	.
S=c1[nH]c(-c2ccccc2)cn1/N=C/c1cccs1	0	1	12	-4	24*	-2	38*	12*
O=C(O)[C@H]1O[C@H](O)[C@H](O)[C@@H](O)[C@@H]1O	.	.	.	-4	.	.	.	.
SMILES	MsrA act	MsrA inhibitor	ARFGAP1 inhibitor	NR1D1 modulator	sPLA2-III inh	ASAP1 inh	sPLA2 confirm	535nm interf
CC(=O)/C(=N\Nc1cccc(Cl)c1)Sc1nnc(-c2ccccc2)n1-c1ccccc1	-1	1	-8	-1	20*	2	7	-3
COC(CNC(=O)[C@H](Cc1c[nH]c2ccccc12)NC1(C(=O)NC(c2ccccc2)c2ccccc2)CCCCC1)OC	.	.	.	-5	-83	.	.	.
CNC(=S)/N=C(\Nc1ccc(C)cc1)c1ccccc1	-2	1	-2	4	21*	-4	19	-7
COc1ccc2c(=O)cc(-c3cccnc3)oc2c1OC	-2	3	0	3	20*	-12	-1	-6
C=CCNc1cc(=O)n(Cc2ccccc2)c(=O)[nH]1	-6	0	0	-2	19*	9	-2	-3
CC(=O)NC(Cc1ccc2c(c1)OCO2)C(=O)N1CCCC1 (stereo not drawn)	.	.	.	-2	6	.	.	.
COc1ccccc1-c1cccc2c3c([nH]c12)[C@@H]1C[C@H]2[C@@H](CN1CC3)[C@H](C)ON2C	.	.	.	2	2	.	.	.
COc1ccccc1N1CCN(N=Cc2ccccc2Br)CC1	.	.	.	-1	19*	.	7	-9
O=C([C@@H]1C[C@H]1c1ccccc1)N1CC[C@H]2[C@H](CCCN2Cc2cc(F)cc(F)c2)C1	.	.	.	0	-2	.	.	.
Cc1cc(C)cc(-c2c(C(=O)c3ccc(Br)cc3)[nH]c(N)c2C(=O)NCc2ccc(Cl)cc2)c1	.	.	.	5	6	.	.	.
COC(=O)C1=C(C)OC(N)=C(C#N)C1c1ccccc1 (stereo not drawn)	3	0	-14	-3	-21	4	.	.
O=C(c1ccc2c3n(nc2c1)-c1ccccc1CO3)N1CCCCC1	-4	0	-13	-2	6	2	.	.
COc1ccc(/C=C/C(=O)NC(=S)NNC(=O)c2ccco2)cc1OC	-5	3	-6	2	20*	6	25*	-23
COc1ccc(NS(=O)(=O)c2ccc(C)c(C(=O)NCCCn3ccnc3)c2)cc1	1	-1	-3	2	-9	6	.	.

Compound activity from PubChem BioAssay.
